Results on 2 compounds are retold here after ChEMBL document CHEMBL3526063, “Metabolism and pharmacokinetics of JM6 in mice: JM6 is not a prodrug for Ro-61-8048” (Drug Metab Dispos, 2012).

Series [1] addresses Kynurenine 3-monooxygenase (Homo sapiens, UniProt O15229). The series can be described thus: Inhibition of human KMO assessed as 3-hydroxykynurenine formation preincubated for 5 mins using 100 uM kynurenine as substrate by LC-MS/MS analysis. The gist of the method: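 Liver mitochondrial KMO preparation (mouse C57 BL/6J, rat Wistar, human) at 0.3 mg protein/mL in 100 mM potassium phosphate pH 7.4 with 200 µM NADPH, 0.4 U/mL G6PDH, 3 mM glucose 6-phosphate. Compound pre-incubated 5 min at 25°C, then 100 µM kynurenine added; 40 min (rodent) or 60 min (human). Stopped with TCA; 3-hydroxykynurenine by LC-MS/MS. IC50 from 8-point 3-fold dilutions (top 3 or 30 µM), triplicates, n≥2 runs.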

Series [2] deals with Mus musculus. The series can be described thus: Dose normalised Cmax in C57BL/6N mouse treated with JM6 (containing <0.4% Ro-61-8048) at 9.5 mg/kg, po and Ro-61-8048 at 0.05 mg/kg, po drugs administered via gavage by LC-MS/MS analysis. In kind it is ADME, organism-based. Particulars: in vivo, in the assay text read “0.5 mg/kg” for “0.05 mg/kg”. A digest of the protocol: (§1)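 Male C57BL/6N mice were dosed by oral gavage at 10 mL/kg with a fine suspension in 10% hydroxypropyl-β-cyclodextrin in 50 mM phosphate buffer, pH 7. Plasma was taken at non-serial time points (n=3 per time point), extracted with 0.1% formic acid in acetonitrile containing diclofenac as internal standard, and quantified by UPLC-MS/MS. Composite non-compartmental parameters came from mean concentrations; AUClast by linear trapezoid, kel from at least three terminal points.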

A short description of series [3]: Tmax in C57BL/6N mouse treated with JM6 (containing <0.4% Ro-61-8048) at 25 mg/kg, po and Ro-61-8048 at 0.05 mg/kg, po drugs administered via gavage by LC-MS/MS analysis. The conditions noted are these: in vivo. In kind it is ADME, organism-based. The gist of the method:
(§2)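 Male C57BL/6N mice dosed by oral gavage (10 mL/kg) as fine suspensions in 10% hydroxypropyl-β-cyclodextrin in 50 mM phosphate buffer pH 7; dose formulations verified by LC-MS/MS. Plasma analysed by LC-MS/MS; composite non-compartmental parameters from mean concentrations (n=3 per time point), C0 set to zero. %F = dose-normalised po AUCinf over dose-normalised iv AUCinf, only within linear range.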

The test system of series [4] is MDR1. The series can be described thus: Apparent permeability from basolateral to apical side in MDCK2-MDR1 cells at 10 uM after 1 hr by LC-MS/MS analysis. The conditions noted are these: dog, MDCK-MDR1. In kind it is ADME, cell-based, Canis lupus familiaris, MDCK-II. The gist of the method:
(§3)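 MDCKII wild-type or MDR1 monolayers were grown 3 days on Transwells after seeding at 2×10^5 cells/well. Compound at 10 µM in HBSS with 25 mM HEPES, pH 7.4, was added apically or basolaterally in duplicate, with Lucifer Yellow as an integrity marker (wells above 100 nm/s rejected).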

A short description of series [5]: Oral bioavailability in C57BL/6N mouse treated with JM6 (containing <0.4% Ro-61-8048) at 10 mg/kg and Ro-61-8048 at 0.05 mg/kg drugs administered via gavage by LC-MS/MS analysis. The conditions noted are these: in vivo. It counts as ADME, organism-based. A digest of the protocol: as §2
A short description of series [6]: AUClast in C57BL/6N mouse treated with JM6 (containing <0.4% Ro-61-8048) at 25 mg/kg, po and Ro-61-8048 at 0.05 mg/kg, po drugs administered via gavage by LC-MS/MS analysis. It counts as ADME, organism-based. Also noted: dose 25 mg/kg, route oral, time 0 - last. Particulars: plasma. The gist of the method:
as §1

Series [7] in a line: Tmax in C57BL/6N mouse treated with JM6 (containing <0.4% Ro-61-8048) at 9 mg/kg, po and Ro-61-8048 at 1 mg/kg, po drugs administered via gavage by LC-MS/MS analysis. In kind it is ADME, organism-based. Particulars: in vivo. A digest of the protocol: as §2
Series [8] is described as follows: AUClast in C57BL/6N mouse treated with JM6 (containing <0.4% Ro-61-8048) at 50 mg/kg, po and Ro-61-8048 at 0.05 mg/kg, po drugs administered via gavage by LC-MS/MS analysis. It counts as ADME, organism-based. Also noted: dose 50 mg/kg, time 0 - last, route oral. The conditions noted are these: plasma. A digest of the protocol:
as §1

Series [9] can be described thus: Apparent permeability from apical to basolateral side in MDCK2 cells at 10 uM after 1 hr by LC-MS/MS analysis. It counts as ADME, cell-based, Canis lupus familiaris, MDCK-II. The conditions noted are these: dog. A digest of the protocol: as §3
The nature of series [10]: Cmax in C57BL/6N mouse treated with JM6 (containing <0.4% Ro-61-8048) at 10 mg/kg, po and Ro-61-8048 at 0.05 mg/kg, po drugs administered via gavage by LC-MS/MS analysis. In kind it is ADME, organism-based. More on the design: dose 10 mg/kg, route oral. Particulars: in vivo. The gist of the method:
as §1

Series [11] in a line: Metabolic stability in human liver microsomes assessed as half life at 5 uM after 5 to 40 mins by LC-MS/MS analysis. It counts as ADME. On the technique in general: Liver microsomes are vesicles of endoplasmic reticulum, rich in cytochrome P450 enzymes.
A short description of series [12]: Efflux ratio of permeability from basolateral to apical side over apical to basolateral side in MDCK2 cells at 10 uM after 1 hr by LC-MS/MS analysis. The conditions noted are these: dog. In kind it is ADME, cell-based, Canis lupus familiaris, MDCK-II. A digest of the protocol:
(§4)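 MDCKII wild-type and MDR1 cells grown on Transwells 3 days at 2×10^5 cells/well. Compound 10 μM in HBSS with 25 mM HEPES pH 7.4, added apical or basolateral in duplicate, 1 h at 37 °C. Lucifer Yellow monitored monolayer integrity; wells above 100 nm/s rejected. Both chambers sampled, LC-MS/MS; Papp A>B and B>A, ratio B>A:A>B.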

Series [13] relates to Mus musculus. The series can be described thus: Dose normalised AUC in C57BL/6N mouse treated with JM6 (containing <0.4% Ro-61-8048) at 50 mg/kg, po and Ro-61-8048 at 0.05 mg/kg, po drugs administered via gavage by LC-MS/MS analysis. Particulars: in vivo. It counts as ADME, organism-based. A digest of the protocol: as §1
Series [14] deals with MDR1. As to the kind of experiment: Apparent permeability from apical to basolateral side in MDCK2-MDR1 cells at 10 uM after 1 hr by LC-MS/MS analysis. The conditions noted are these: dog, MDCK-MDR1. In kind it is ADME, cell-based, Canis lupus familiaris, MDCK-II. A digest of the protocol: as §3
The subject of series [15] is Mus musculus. The series can be described thus: Dose normalised Cmax in C57BL/6N mouse treated with JM6 (containing <0.4% Ro-61-8048) at 50 mg/kg, po and Ro-61-8048 at 0.05 mg/kg, po drugs administered via gavage by LC-MS/MS analysis. It counts as ADME, organism-based. The conditions noted are these: in vivo. A digest of the protocol: as §1
Series [16] has as its system Mus musculus. The series can be described thus: Dose normalised AUC in C57BL/6N mouse treated with JM6 (containing <0.4% Ro-61-8048) at 10 mg/kg, po and Ro-61-8048 at 0.05 mg/kg, po drugs administered via gavage by LC-MS/MS analysis. In kind it is ADME, organism-based. Particulars: in vivo. A digest of the protocol: as §1
Series [17] can be described thus: Half life in C57BL/6N mouse treated with JM6 (containing <0.4% Ro-61-8048) at 9.5 mg/kg, po and Ro-61-8048 at 0.05 mg/kg, po drugs administered via gavage by LC-MS/MS analysis. In kind it is ADME, organism-based. Particulars: in vivo, in the assay text read “0.5 mg/kg” for “0.05 mg/kg”. The gist of the method: as §1
Series [18] is described as follows: AUC(infinity) in C57BL/6N mouse treated with JM6 (containing <0.4% Ro-61-8048) at 9 mg/kg, po and Ro-61-8048 at 1 mg/kg, po drugs administered via gavage by LC-MS/MS analysis. The conditions noted are these: plasma. It counts as ADME, organism-based. More on the design: dose 9 mg/kg, time infinity, route oral. The gist of the method: as §1
Series [19] concerns MDR1. As to the kind of experiment: Efflux ratio of permeability from basolateral to apical side over apical to basolateral side in MDCK2-MDR1 cells at 10 uM after 1 hr by LC-MS/MS analysis. It counts as ADME, cell-based, Canis lupus familiaris. Particulars: dog, MDCK-MDR1. The gist of the method: as §4
Series [20] is described as follows: Metabolic stability in mouse plasma assessed as half life at 5 uM after 10 to 1440 mins by LC-MS/MS analysis. It counts as ADME, cell-free.
The nature of series [21]: AUC(infinity) in C57BL/6N mouse at 0.05 mg/kg, po administered via gavage by LC-MS/MS analysis. In kind it is ADME, organism-based. More on the design: time infinity, dose 0.05 mg/kg, route oral. The conditions noted are these: plasma. The gist of the method:
as §1

What is called IC50 is the point on the concentration scale where inhibition reaches its midpoint. By Tmax is commonly meant the time at which the peak concentration occurs. The term Papp B→A denotes how fast a substance crosses the layer from the basolateral side. In general, bioavailability refers to the share of a dose that reaches the circulation, judged against a reference dose that is usually intravenous. Read a low bioavailability as little systemic uptake. The AUC(0-t) is the area under the concentration-time curve up to a stated or last time point. A high value points to more exposure. What is called Papp is the rate of passage across a membrane or cell layer, normalised by area and donor concentration. A word on the Cmax: it is the maximum level reached in the sampled fluid or tissue. Usually half-life stands for how long it takes for the measured level to halve. For orientation: Papp A→B means how fast a substance crosses the layer from the apical side. One may read the AUC(0-inf) as total exposure, with the tail of the curve extrapolated. Low readings indicate low exposure, high ones high exposure. The efflux ratio is the permeability from basolateral to apical divided by that in the opposite direction, in the common usage.

Sequence of Kynurenine 3-monooxygenase (O15229 whole entry): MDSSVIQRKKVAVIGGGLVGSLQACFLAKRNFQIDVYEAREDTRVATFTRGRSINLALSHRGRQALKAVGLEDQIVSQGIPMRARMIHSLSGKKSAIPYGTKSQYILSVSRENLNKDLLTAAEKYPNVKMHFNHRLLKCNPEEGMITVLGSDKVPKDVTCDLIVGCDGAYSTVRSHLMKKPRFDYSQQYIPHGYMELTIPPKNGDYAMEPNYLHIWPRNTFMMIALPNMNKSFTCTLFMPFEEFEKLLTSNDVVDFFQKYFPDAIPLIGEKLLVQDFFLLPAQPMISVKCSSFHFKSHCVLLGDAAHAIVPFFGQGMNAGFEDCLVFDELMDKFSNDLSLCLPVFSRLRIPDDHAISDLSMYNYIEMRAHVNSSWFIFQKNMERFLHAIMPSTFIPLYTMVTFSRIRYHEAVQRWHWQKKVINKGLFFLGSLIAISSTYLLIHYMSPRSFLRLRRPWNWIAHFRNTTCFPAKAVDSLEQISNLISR

As to `COc1ccc(S(=O)(=O)Nc2nc(-c3cccc([N+](=O)[O-])c3)c(CN3CCCCC3)s2)cc1OC`, the IC50 in series [1] came to 11 µM. The Cmax/dose was 150 nM with Mus musculus [2] and 190 nM in the series with Mus musculus [15]. For the same compound, the Tmax in [3] and in [7] was 30 min each time. The Papp B→A at 1 h, 10 µM in the series with MDR1 [4] came out at 43 ×10⁻⁶ cm/s. Further, the bioavailability in [5] was 13%. For the same compound, the AUC(0-t) turned out to be 4.8 µM·h in [6] and 9.6 µM·h in [8]. The Papp in [9] (mdck-ii, 1 h, 10 µM) turned out to be 4.7 ×10⁻⁶ cm/s. In series [10], this compound came in with a Cmax of 1900 nM. Besides, the half-life at 5 µM in [11] was over 97 min; in [20] it was over 1440 min. The Ratio in series [12] (mdck-ii, 1 h, 10 µM) amounted to 5.3. The AUC/dose in the series with Mus musculus [13] amounted to 190 nM·kg·h/mg; in the series on Mus musculus [16], 130 nM·kg·h/mg. The apparent permeability from apical to basolateral (Papp A→B) at 1 h, 10 µM in the series with MDR1 [14] was found to be 0.72 ×10⁻⁶ cm/s. In series [17], this compound showed a half-life of 54 min. The same compound registered an area under the curve AUC(0-inf) in series [18] of 1.1 µM·h. For the same compound, the efflux ratio at 1 h, 10 µM in the series with MDR1 [19] is 60.
Turning to `COc1ccc(S(=O)(=O)Nc2nc(-c3cccc([N+](=O)[O-])c3)cs2)cc1OC`, in [1], the IC50 is 0.17 µM. Moreover, the Cmax/dose is recorded as 18000 nM in the series on Mus musculus [2] and 160000 nM in the series with Mus musculus [15]. For the same compound, the figures for the Tmax in [3] and in series [7] were 120 min and 30 min, respectively. Besides, the AUC(0-inf) amounted to 4.5 µM·h in [21] and 110 µM·h in series [18]. Also, the Papp B→A at 1 h, 10 µM in the series on MDR1 [4] came out at 33 ×10⁻⁶ cm/s. In series [5], this compound returned a bioavailability of 80%. Moreover, the AUC(0-t) was 8.4 µM·h in series [6] and 7.9 µM·h in [8]. Also, the figures for the apparent permeability from apical to basolateral (Papp A→B) at 1 h, 10 µM (in series [9] (MDCK); with MDR1 [14]) were 17 ×10⁻⁶ cm/s and 10 ×10⁻⁶ cm/s, respectively. In series [10], this compound yielded a Cmax of 530 nM. Moreover, the half-life at 5 µM is 12 min in series [11] and over 1440 min in series [20]. The efflux ratio at 1 h, 10 µM in [12] (MDCK) came out at 0.8; in the series with MDR1 [19], 3.2. In addition, the results for the AUC/dose in the series with Mus musculus [13] and with Mus musculus [16] were 160000 nM·kg·h/mg and 100000 nM·kg·h/mg, respectively. This compound showed a half-life in series [17] of 414 min.
